Our source for the inhibition and residual activity values is ChEMBL document CHEMBL5678810.

One may read the inhibition as the relative decrease from the control value, in per cent.

Active and inactive are the calls of the source. No cut-off for these calls is given here.

Assay [1] has as its target Activin receptor type-1B (Homo sapiens) (UniProt P36896). The experiment in a line: Inhibition of T7 bacteriophage fused human ACVR1B at 10 uM by KINOMEscan analysis relative to control.
The target of assay [2] is Tyrosine-protein kinase receptor UFO (Homo sapiens) (UniProt P30530). The experiment in a line: Inhibition of T7 bacteriophage fused human AXL at 10 uM by KINOMEscan analysis relative to control.
Assay [3] has as its target Serine/threonine-protein kinase BRSK1 (Homo sapiens) (UniProt Q8TDC3). As to the kind of experiment: Inhibition of T7 bacteriophage fused human BRSK1 at 10 uM by KINOMEscan analysis relative to control.
For assay [4], the target named is Tyrosine-protein kinase BTK (Homo sapiens) (UniProt Q06187). As to the kind of experiment: Inhibition of T7 bacteriophage fused human BTK at 10 uM by KINOMEscan analysis relative to control.
Assay [5] concerns Epidermal growth factor receptor (Homo sapiens), P00533 [UNDEFINED MUTATION]. The experiment in a line: Inhibition of T7 bacteriophage fused human EGFR L747/T751del/Sins mutant at 10 uM by KINOMEscan analysis relative to control.
Assay [6] deals with Ephrin type-A receptor 4 (Homo sapiens) (UniProt P54764). The experiment in a line: Inhibition of T7 bacteriophage fused human EPHA4 at 10 uM by KINOMEscan analysis relative to control.
In assay [7] the target is Ephrin type-B receptor 3 (Homo sapiens) (UniProt P54753). As to the kind of experiment: Inhibition of T7 bacteriophage fused human EPHB3 at 10 uM by KINOMEscan analysis relative to control.
The target of assay [8] is Receptor-type tyrosine-protein kinase FLT3 (Homo sapiens) (UniProt P36888). The experiment in a line: Inhibition of T7 bacteriophage fused human FLT3 at 10 uM by KINOMEscan analysis relative to control.
For assay [9], the system named is Mast/stem cell growth factor receptor Kit (Homo sapiens), P10721 [V559D]. The experiment in a line: Inhibition of T7 bacteriophage fused human KIT V559D mutant at 10 uM by KINOMEscan analysis relative to control.
Assay [10] relates to Phosphatidylinositol 4,5-bisphosphate 3-kinase catalytic subunit alpha isoform (Homo sapiens), P42336 [C420R]. The experiment in a line: Inhibition of T7 bacteriophage fused human PIK3CA C420R mutant at 10 uM by KINOMEscan analysis relative to control.
Assay [11] has as its system Proto-oncogene tyrosine-protein kinase receptor Ret (Homo sapiens), P07949 [V804M]. As to the kind of experiment: Inhibition of T7 bacteriophage fused human RET V804M mutant at 10 uM by KINOMEscan analysis relative to control.
The target of assay [12] is Ribosomal protein S6 kinase alpha-4 (Homo sapiens) (UniProt O75676). The experiment in a line: Inhibition of T7 bacteriophage fused human C-terminal RPS6KA4 Kinase domain-2 at 10 uM by KINOMEscan analysis relative to control.
Assay [13] addresses Uncharacterized serine/threonine-protein kinase SBK3 (Homo sapiens) (UniProt P0C264). As to the kind of experiment: Inhibition of T7 bacteriophage fused human SgK110 at 10 uM by KINOMEscan analysis relative to control.
Assay [14] has as its target Focal adhesion kinase 1 (Homo sapiens) (UniProt Q05397). The experiment in a line: Inhibition of T7 bacteriophage fused human FAK at 10 uM by KINOMEscan analysis relative to control; values are per cent of control.
Assay [15] has as its target Cyclin-dependent kinase-like 3 (Homo sapiens) (UniProt Q8IVW4). As to the kind of experiment: Inhibition of T7 bacteriophage fused human CDKL3 at 10 uM by KINOMEscan analysis relative to control; values are per cent of control.
Assay [16] concerns the target Death-associated protein kinase 1 (Homo sapiens) (UniProt P53355). As to the kind of experiment: Inhibition of T7 bacteriophage fused human DAPK1 at 10 uM by KINOMEscan analysis relative to control; values are per cent of control.
Assay [17] concerns the target Ephrin type-A receptor 2 (Homo sapiens) (UniProt P29317). The experiment in a line: Inhibition of T7 bacteriophage fused human EPHA2 at 10 uM by KINOMEscan analysis relative to control; values are per cent of control.
In assay [18] the target is Ephrin type-A receptor 5 (Homo sapiens) (UniProt P54756). The experiment in a line: Inhibition of T7 bacteriophage fused human EPHA5 at 10 uM by KINOMEscan analysis relative to control; values are per cent of control.
Assay [19] concerns the target Fibroblast growth factor receptor 1 (Homo sapiens) (UniProt P11362). As to the kind of experiment: Inhibition of T7 bacteriophage fused human FGFR1 at 10 uM by KINOMEscan analysis relative to control; values are per cent of control.
Assay [20] deals with Fibroblast growth factor receptor 4 (Homo sapiens) (UniProt P22455). As to the kind of experiment: Inhibition of T7 bacteriophage fused human FGFR4 at 10 uM by KINOMEscan analysis relative to control; values are per cent of control.
For assay [21], the target named is Dual specificity tyrosine-phosphorylation-regulated kinase 1A (Homo sapiens) (UniProt Q13627). The experiment in a line: Inhibition of T7 bacteriophage fused human DYRK1A at 10 uM by KINOMEscan analysis relative to control; values are per cent of control.
The target of assay [22] is MAP kinase-activated protein kinase 5 (Homo sapiens) (UniProt Q8IW41). The experiment in a line: Inhibition of T7 bacteriophage fused human MAPKAPK5 at 10 uM by KINOMEscan analysis relative to control; values are per cent of control.
Assay [23] addresses Phosphatidylinositol 5-phosphate 4-kinase type-2 gamma (Homo sapiens) (UniProt Q8TBX8). The experiment in a line: Inhibition of PIP4K2C ATP labeling site harboring TLVIkEVSSEDIADMHSNLSNYHQYIVK in human PC-3 cell lysate at 10 uM by KiNativ profiling analysis relative to control. The format is subcellular.
The test system of assay [24] is Leucine-rich repeat serine/threonine-protein kinase 2 (Homo sapiens), Q5S007 [A2016T]. The experiment in a line: Inhibition of drug-resistant GFP-tagged LRRK2 A2016T mutant phosphorylation at Ser910 residue (unknown origin) transfected in HEK293 cells upto 3 uM incubated for 90 mins by immunoblot analysis. The format is cell-based. Put shortly:
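HEK293 cells stably expressing GFP-LRRK2 variants, grown in DMEM with 10% FBS, 2 mM glutamine and penicillin/streptomycin. Compound added from DMSO stock (final DMSO ≤1%) at increasing concentrations for 90 min, DMSO control. Cells were PBS-washed and lysed in Triton X-100 lysis buffer. Lysates were run on 8% SDS-PAGE and immunoblotted with rabbit monoclonals against pSer910, pSer935 and total LRRK2.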
In general terms: Immunoblotting shows a protein as a band on a membrane.

For assay [25], the target named is Leucine-rich repeat serine/threonine-protein kinase 2 (Homo sapiens) (UniProt Q5S007). The experiment in a line: Inhibition of wildtype GFP-tagged LRRK2 phosphorylation at Ser935 residue (unknown origin) transfected in HEK293 cells upto 3 uM incubated for 90 mins by immunoblot analysis. Format: cell-based.
The target is the same in assay [26]. The experiment in a line: Inhibition of LRRK2 phosphorylation at Ser910 residue in EBV immortalized human derived lymphoblastoid cells at 0.01 to 3 uM incubated for 90 mins by immunoblot analysis. The format is cell-based. To be noted: Lymphoblastoid cell, dose 0.01-3 µM.

Chain of Leucine-rich repeat serine/threonine-protein kinase 2 (Homo sapiens) (Q5S007 whole entry): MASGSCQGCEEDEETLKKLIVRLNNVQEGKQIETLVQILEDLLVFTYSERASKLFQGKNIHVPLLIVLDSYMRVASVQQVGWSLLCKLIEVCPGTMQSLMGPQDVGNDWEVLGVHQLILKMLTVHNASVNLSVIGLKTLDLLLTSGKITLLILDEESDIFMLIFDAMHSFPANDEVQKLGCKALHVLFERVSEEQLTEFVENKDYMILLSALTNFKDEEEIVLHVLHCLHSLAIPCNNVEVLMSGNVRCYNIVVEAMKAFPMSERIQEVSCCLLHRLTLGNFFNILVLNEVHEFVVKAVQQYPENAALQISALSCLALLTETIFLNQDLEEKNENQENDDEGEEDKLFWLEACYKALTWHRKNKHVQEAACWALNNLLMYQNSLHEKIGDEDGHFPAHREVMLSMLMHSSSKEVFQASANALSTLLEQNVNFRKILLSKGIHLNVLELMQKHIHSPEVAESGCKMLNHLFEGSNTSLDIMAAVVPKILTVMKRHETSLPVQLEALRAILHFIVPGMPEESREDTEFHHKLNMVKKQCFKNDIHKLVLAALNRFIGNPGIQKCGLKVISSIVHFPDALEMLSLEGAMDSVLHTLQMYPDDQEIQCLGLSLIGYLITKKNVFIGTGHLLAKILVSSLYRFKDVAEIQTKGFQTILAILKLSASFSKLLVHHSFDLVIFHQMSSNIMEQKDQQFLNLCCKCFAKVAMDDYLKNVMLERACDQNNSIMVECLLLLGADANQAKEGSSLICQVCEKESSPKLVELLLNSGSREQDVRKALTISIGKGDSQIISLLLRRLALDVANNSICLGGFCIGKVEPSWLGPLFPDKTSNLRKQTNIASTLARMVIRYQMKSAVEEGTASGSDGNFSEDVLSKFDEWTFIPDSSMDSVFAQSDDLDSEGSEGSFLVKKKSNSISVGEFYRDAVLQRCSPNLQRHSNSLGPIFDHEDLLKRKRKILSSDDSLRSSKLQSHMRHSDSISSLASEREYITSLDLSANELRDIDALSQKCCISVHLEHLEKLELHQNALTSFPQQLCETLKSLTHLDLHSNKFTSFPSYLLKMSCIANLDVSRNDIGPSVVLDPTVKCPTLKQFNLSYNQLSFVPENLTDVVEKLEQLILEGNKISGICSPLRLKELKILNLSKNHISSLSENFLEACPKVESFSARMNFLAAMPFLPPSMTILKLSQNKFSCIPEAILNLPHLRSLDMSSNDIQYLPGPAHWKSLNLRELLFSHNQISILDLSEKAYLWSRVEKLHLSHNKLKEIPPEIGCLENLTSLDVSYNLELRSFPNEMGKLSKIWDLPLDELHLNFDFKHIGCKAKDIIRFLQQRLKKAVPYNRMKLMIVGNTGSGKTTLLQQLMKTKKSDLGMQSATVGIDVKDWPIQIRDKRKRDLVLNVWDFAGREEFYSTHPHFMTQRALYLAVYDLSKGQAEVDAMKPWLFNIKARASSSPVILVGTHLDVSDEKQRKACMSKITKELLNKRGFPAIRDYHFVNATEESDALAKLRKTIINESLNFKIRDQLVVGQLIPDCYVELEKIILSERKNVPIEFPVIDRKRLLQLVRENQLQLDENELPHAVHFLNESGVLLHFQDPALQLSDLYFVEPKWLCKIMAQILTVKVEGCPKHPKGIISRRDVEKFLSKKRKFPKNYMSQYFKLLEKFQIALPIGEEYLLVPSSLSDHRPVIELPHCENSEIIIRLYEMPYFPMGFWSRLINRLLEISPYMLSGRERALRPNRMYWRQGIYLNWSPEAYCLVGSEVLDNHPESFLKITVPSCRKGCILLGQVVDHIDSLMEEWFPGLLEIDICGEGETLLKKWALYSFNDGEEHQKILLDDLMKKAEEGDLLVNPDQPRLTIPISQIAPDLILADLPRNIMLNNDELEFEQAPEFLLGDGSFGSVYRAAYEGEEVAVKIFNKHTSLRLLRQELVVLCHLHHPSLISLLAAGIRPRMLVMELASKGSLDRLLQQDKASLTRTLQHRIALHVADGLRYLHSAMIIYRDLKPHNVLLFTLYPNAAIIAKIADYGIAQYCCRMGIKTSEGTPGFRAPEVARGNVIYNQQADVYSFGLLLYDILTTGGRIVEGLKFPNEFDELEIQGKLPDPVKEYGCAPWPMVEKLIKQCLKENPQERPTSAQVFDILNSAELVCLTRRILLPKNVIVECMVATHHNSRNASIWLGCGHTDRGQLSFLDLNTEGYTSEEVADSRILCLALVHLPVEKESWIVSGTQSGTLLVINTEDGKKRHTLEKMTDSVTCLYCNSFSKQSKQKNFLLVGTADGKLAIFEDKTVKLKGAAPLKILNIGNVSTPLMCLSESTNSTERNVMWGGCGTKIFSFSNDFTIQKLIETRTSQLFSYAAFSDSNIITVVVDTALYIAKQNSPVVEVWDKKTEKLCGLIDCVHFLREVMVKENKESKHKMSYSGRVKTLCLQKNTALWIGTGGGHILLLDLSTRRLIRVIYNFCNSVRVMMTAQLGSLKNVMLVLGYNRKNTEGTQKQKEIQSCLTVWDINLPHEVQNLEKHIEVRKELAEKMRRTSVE
Chain of Proto-oncogene tyrosine-protein kinase receptor Ret (Homo sapiens), P07949 [V804M] (P07949 whole entry V804M, the tested form may be a part): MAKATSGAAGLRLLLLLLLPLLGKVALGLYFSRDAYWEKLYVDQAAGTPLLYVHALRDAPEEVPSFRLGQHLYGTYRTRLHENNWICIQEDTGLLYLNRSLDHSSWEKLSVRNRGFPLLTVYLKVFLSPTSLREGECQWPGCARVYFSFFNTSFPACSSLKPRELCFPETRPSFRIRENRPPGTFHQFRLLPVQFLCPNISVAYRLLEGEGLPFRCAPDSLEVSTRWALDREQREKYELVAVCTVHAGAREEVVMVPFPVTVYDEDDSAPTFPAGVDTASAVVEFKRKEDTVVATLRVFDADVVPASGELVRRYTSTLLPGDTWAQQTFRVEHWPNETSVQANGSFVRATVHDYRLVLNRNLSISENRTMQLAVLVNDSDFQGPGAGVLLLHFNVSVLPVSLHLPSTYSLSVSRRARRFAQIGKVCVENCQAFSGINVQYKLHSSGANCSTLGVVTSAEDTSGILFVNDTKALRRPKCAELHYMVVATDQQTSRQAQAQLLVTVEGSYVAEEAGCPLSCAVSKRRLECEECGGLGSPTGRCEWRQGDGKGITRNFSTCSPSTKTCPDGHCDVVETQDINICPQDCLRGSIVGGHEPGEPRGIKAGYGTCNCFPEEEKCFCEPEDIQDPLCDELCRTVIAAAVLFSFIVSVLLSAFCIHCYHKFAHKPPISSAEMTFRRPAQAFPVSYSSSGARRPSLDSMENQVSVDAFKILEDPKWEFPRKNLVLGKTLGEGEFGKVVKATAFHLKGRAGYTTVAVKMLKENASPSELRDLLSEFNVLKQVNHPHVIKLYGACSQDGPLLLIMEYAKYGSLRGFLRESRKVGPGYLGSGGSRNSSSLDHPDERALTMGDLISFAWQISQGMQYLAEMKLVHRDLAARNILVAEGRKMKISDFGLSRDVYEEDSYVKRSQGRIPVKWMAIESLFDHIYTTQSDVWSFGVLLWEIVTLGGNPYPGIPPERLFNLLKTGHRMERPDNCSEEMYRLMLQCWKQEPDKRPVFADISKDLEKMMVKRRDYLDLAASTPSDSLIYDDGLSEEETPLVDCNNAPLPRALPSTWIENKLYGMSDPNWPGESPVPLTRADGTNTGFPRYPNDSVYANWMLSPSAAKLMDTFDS
Chain of MAP kinase-activated protein kinase 5 (Homo sapiens) (Q8IW41 whole entry, the tested form may be a part): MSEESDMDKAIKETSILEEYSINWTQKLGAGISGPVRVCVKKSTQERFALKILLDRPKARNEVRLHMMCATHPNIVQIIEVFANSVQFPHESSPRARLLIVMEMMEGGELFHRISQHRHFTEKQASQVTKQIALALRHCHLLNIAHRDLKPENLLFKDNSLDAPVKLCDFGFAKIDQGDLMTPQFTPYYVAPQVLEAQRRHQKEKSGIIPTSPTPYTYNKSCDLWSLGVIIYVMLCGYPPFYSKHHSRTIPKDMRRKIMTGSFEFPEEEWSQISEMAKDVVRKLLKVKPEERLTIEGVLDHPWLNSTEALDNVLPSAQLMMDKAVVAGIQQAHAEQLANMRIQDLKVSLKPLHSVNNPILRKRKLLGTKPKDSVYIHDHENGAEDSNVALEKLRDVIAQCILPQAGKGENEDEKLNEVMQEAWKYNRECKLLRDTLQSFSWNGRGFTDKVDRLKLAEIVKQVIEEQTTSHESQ
Chain of Activin receptor type-1B (Homo sapiens) (P36896 whole entry, the tested form may be a part): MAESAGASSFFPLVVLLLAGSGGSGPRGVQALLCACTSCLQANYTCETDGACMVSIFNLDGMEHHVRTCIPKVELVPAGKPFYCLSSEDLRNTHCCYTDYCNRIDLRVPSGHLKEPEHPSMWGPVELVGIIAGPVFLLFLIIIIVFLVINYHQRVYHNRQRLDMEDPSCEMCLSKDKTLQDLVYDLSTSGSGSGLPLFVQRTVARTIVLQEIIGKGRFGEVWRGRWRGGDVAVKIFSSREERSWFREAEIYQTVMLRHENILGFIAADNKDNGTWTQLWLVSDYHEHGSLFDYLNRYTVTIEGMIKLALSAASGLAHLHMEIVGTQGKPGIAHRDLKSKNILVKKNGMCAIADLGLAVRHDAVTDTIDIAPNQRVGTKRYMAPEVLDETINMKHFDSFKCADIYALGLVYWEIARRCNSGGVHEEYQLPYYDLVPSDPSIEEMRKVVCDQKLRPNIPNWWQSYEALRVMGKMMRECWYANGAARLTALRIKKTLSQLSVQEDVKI
Chain of Phosphatidylinositol 5-phosphate 4-kinase type-2 gamma (Homo sapiens) (Q8TBX8 whole entry): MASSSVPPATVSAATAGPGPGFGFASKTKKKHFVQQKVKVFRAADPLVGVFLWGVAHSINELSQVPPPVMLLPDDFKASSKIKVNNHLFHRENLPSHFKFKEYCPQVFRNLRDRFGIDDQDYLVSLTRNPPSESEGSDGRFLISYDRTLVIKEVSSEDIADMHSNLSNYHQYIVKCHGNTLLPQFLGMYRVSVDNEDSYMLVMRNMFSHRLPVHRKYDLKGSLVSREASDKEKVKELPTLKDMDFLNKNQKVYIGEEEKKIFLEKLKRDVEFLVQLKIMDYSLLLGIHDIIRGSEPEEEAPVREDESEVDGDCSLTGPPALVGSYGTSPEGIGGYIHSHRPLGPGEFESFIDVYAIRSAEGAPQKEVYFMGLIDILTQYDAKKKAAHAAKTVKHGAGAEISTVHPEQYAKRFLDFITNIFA
Chain of Leucine-rich repeat serine/threonine-protein kinase 2 (Homo sapiens), Q5S007 [A2016T] (Q5S007 whole entry A2016T): as the sequence (Q5S007 whole entry) above, with A2016T counted along it

With `COc1cc(N2CCC(N3CCN(C)CC3)CC2)ccc1Nc1ncc2c(n1)N(C)c1ccccc1C(=O)N2C`, the inhibition in assay [1] came to 100%; in assay [2] it was 100%; in [3], 81%; in [4] it was 100%; in assay [5] it was 100%; in assay [6] it was 89%. The inhibition was found to be 100% in assay [7]; 100% in [8]; 100% in [9]; 89% in assay [10]; 80% in [11]; 46% in assay [12]. Also, in assay [13], the inhibition worked out at 62%. In addition, the residual activity is 34% in [14]; 83% in assay [15]; 73% in assay [16]; 92% in assay [17]; 95% in [18]; 86% in assay [19]. Besides, the residual activity in [20] was 28%; in assay [21] it was 99%; in assay [22], 97%.

Take `COc1cc(C(=O)N2CCC(N3CCN(C)CC3)CC2)ccc1Nc1ncc2c(n1)N(C1CCCC1)c1ccccc1C(=O)N2C`: in [23], the inhibition is -0.1%.

Consider `CCOc1cc(C(=O)N2CCC(N3CCN(C)CC3)CC2)ccc1Nc1ncc2c(n1)N(C1CCCC1)c1ccccc1C(=O)N2C`, for which the inhibition result in [24], in assay [25] and in assay [26] was “inactive” each time.
